Measurements from different studies.
Each line is one published result; the experiments were not run side by side.

| SMILES | tested on | test | system | setting | measurement | value |
| --- | --- | --- | --- | --- | --- | --- |
| COCC1=N[C@@]2(O)[C@H](C(=O)N(C)OC)[C@@H](c3ccccc3)[C@]3(c4ccc(OC)cc4)Oc4cc(OC)cc(OC)c4[C@]23N1 | – | metabolic stability | male Sprague-Dawley rat, liver microsomes | 1 µM, pH 7.4 | half-life | 74.7 min |
| C[C@]12CC[C@H]3[C@@H](CCC4=CC(=O)CC[C@@]43C)[C@@H]1CC[C@@H]2O | – | metabolic stability | Sprague-Dawley rat, hepatocytes | 1 µM | half-life | 2.92 min |
| C[C@]12CC[C@H]3[C@@H](CC=C4CC(O)CC[C@@]43CO)[C@@H]1CCC2O (stereo partly shown) | – | metabolic stability | rat, liver microsomes | – | half-life | 19.9 min |
| CN1CC[C@H]2c3nc4ccc(Cl)cc4c(=O)n3CC[C@H]21 (racemic) | SH-SY5Y | cell growth or viability, ATP luminescence | – | – | CC50 | > 20 µM |
| NCCNC(=O)O[C@H]1CCC[C@@]2(C1)OOC1(O2)C2CC3CC(C2)CC1C3 (stereo partly shown) | – | – | male CD-1 mouse, plasma | intravenous, 3 mg/kg | AUC(0-inf) | 757 ng·h/mL |
| COc1cc(Cl)cc2c(=O)n3c(nc12)[C@@H]1CCCN(C)[C@@H]1CC3 (racemic) | SH-SY5Y | cell growth or viability, ATP luminescence | – | 72 h | CC50 | > 20 µM |
| CN1CCN(S(=O)(=O)c2cc([N+](=O)[O-])ccc2N(CCOS(C)(=O)=O)CCOS(C)(=O)=O)CC1 | – | – | female SCID mouse, plasma | intraperitoneal, 5 mg/kg | AUC(0-inf) | 0.5 µM·h |
| CONC(=O)[C@H]1[C@@H](O)[C@@]2(O)c3c(OC)cc(OC)cc3O[C@@]2(c2ccc(OC)cc2)[C@@H]1c1ccccc1 | – | metabolic stability | rat, liver microsomes | – | half-life | 58.3 min |
| CC(C)(N)CNC(=O)O[C@H]1CCC[C@@]2(C1)OOC1(O2)C2CC3CC(C2)CC1C3 (stereo partly shown) | – | – | male CD-1 mouse, plasma | intravenous, 3 mg/kg | AUC(0-inf) | 650 ng·h/mL |
| CNC(=O)c1ccc(-c2cnn3ccc(C(=O)N(C)c4ccc(Cl)c(C(=O)O)c4)cc23)cc1 | – | – | female C57BL/6 mouse, plasma | oral, 10 mg/kg/day | AUC | 34 ng·h/mL |
